In brackets after ≈: the same amount, converted by molar mass. Activity calls are given as the source filed them. The rule behind the calls is not given here.
Experiments:
Pichia norvegensis = assay: Antifungal activity against Candida mycoderma after 24 hrs by NCCLS two fold broth microdilution method; type: functional
Albumin [1] = molecular target: T1, Albumin (Homo sapiens, UniProt P02768); assay: Binding affinity to human serum albumin assessed as change in entropy at 273 K by van't Hoff plot analysis; type: ADME; conditions: isolated protein
Calf thymus DNA [2] = assay: Binding affinity to calf thymus DNA assessed as hypochromic effect up to 1.6 10^-5 mol/L by UV-vis absorption spectra analysis; type: nucleic-acid assay; conditions: Bos taurus
Procedure, shortened: (§1)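 Calf thymus DNA was held at a fixed concentration and titrated with increasing amounts of compound. UV-vis absorption spectra were recorded, following the DNA absorption maximum at 260 nm.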

Albumin [3] = molecular target: T1, Albumin; assay: Binding affinity to human serum albumin assessed as Stern-Volmer quenching constant at 273 K by fluorescence spectroscopic analysis; type: ADME; conditions: isolated protein
Procedure, shortened: (§2)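 Intrinsic fluorescence of HSA (single Trp-214, emission peak 348 nm) was recorded with increasing compound concentration at several temperatures. Quenching data were fitted to the Stern-Volmer equation F0/F = 1 + KSV[Q] = 1 + Kqτ0[Q] to give KSV, and Kq was derived via τ0.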

Staphylococcus aureus [4] = assay: Antibacterial activity against Staphylococcus aureus ATCC 25923 after 24 hrs by NCCLS two fold broth microdilution method; type: functional; conditions: ATCC 25923, 24 h
Procedure, shortened: (§3)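 Two-fold serial broth microdilution in 96-well plates following NCCLS. Compounds were dissolved in DMSO as stocks, then diluted in Mueller–Hinton broth to final concentrations of 0.5–512 µg/mL. Plates were inoculated and incubated at 37 °C for 24 h, with growth read visually and spectrophotometrically. MIC was taken as the lowest concentration giving complete growth inhibition. Run in triplicate, with a DMSO-plus-inoculum solvent control.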

Albumin [5] = molecular target: T1, Albumin; assay: Binding affinity to human serum albumin up to 1.6 10^-5 mol/L by UV-vis absorption spectra analysis; type: ADME; conditions: isolated protein
Pseudomonas aeruginosa [6] = assay: Antibacterial activity against Pseudomonas aeruginosa ATCC 27853 after 24 hrs by NCCLS two fold broth microdilution method; type: functional; conditions: ATCC 27853, 24 h
Procedure, shortened: as §3, with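 “NCCLS.” for “NCCLS. Compounds were dissolved in DMSO as stocks, then diluted in Mueller–Hinton broth to final concentrations of 0.5–512 µg/mL.”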

Saccharomyces cerevisiae = assay: Antifungal activity against Saccharomyces cerevisiae after 24 hrs by NCCLS two fold broth microdilution method; type: functional
Procedure, shortened: (§4)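 Two-fold serial microdilution following NCCLS. A spore suspension in sterile distilled water was prepared from one-day-old cultures grown on Sabouraud agar and adjusted to a final 1–5 × 10^3 spores/mL. DMSO stocks were diluted in RPMI 1640 to eleven concentrations (0.5–512 µg/mL), inoculated and held at 35 °C for 24 h. Growth was read visually and spectrophotometrically, MIC was the lowest concentration with complete inhibition, and runs were in triplicate.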

Albumin [7] = molecular target: T1, Albumin; assay: Binding affinity to human serum albumin assessed as Gibbs free energy change at 313 K by van't Hoff plot analysis; type: ADME; conditions: isolated protein
Albumin [8] = molecular target: T1, Albumin; assay: Binding affinity to human serum albumin at 273 K by modified Stern-Volmer method; type: ADME; conditions: isolated protein
Aspergillus flavus [9] = assay: Antifungal activity against Aspergillus flavus after 24 hrs by NCCLS two fold broth microdilution method; type: functional; procedure, shortened: as §4
Escherichia coli = assay: Antibacterial activity against Escherichia coli ATCC 8099 after 24 hrs by NCCLS two fold broth microdilution method; type: functional; conditions: ATCC 8099, 24 h
Procedure, shortened: as §3, with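 “NCCLS.” for “NCCLS. Compounds were dissolved in DMSO as stocks, then diluted in Mueller–Hinton broth to final concentrations of 0.5–512 µg/mL.”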

Albumin [10] = molecular target: T1, Albumin; assay: Binding affinity to human serum albumin at 293 K by scatchard plot analysis; type: ADME; conditions: isolated protein
Staphylococcus aureus [11] = assay: Potency index, ratio of norfloxacin MIC to compound MIC for Staphylococcus aureus ATCC 25923; type: functional
Albumin [12] = molecular target: T1, Albumin; assay: Binding affinity to human serum albumin assessed as change in enthalpy at 273 K by van't Hoff plot analysis; type: ADME; conditions: isolated protein
Albumin [13] = molecular target: T1, Albumin; assay: Binding affinity to human serum albumin assessed as quenching constant at 313 K by fluorescence spectroscopic analysis; type: ADME; conditions: isolated protein; procedure, shortened: as §2
Albumin [14] = molecular target: T1, Albumin; assay: Binding affinity to human serum albumin assessed as Stern-Volmer quenching constant at 293 K by fluorescence spectroscopic analysis; type: ADME; conditions: isolated protein; procedure, shortened: as §2
Candida albicans = assay: Antifungal activity against Candida albicans ATCC 76615 after 24 hrs by NCCLS two fold broth microdilution method; type: functional; conditions: ATCC 76615, 24 h; procedure, shortened: as §4
Albumin [15] = molecular target: T1, Albumin; assay: Binding affinity to human serum albumin assessed as Stern-Volmer quenching constant at 313 K by fluorescence spectroscopic analysis; type: ADME; conditions: isolated protein; procedure, shortened: as §2
Albumin [16] = molecular target: T1, Albumin; assay: Binding affinity to human serum albumin assessed as quenching constant at 293 K by fluorescence spectroscopic analysis; type: ADME; conditions: isolated protein; procedure, shortened: as §2
Pseudomonas aeruginosa [17] = assay: Potency index, ratio of Chloromycin MIC to compound MIC for Pseudomonas aeruginosa ATCC 27853; type: functional
Albumin [18] = molecular target: T1, Albumin; assay: Binding affinity to human serum albumin assessed as Gibbs free energy change at 273 K by van't Hoff plot analysis; type: ADME; conditions: isolated protein
Albumin [19] = molecular target: T1, Albumin; assay: Binding affinity to human serum albumin at 293 K by modified Stern-Volmer method; type: ADME; conditions: isolated protein
Cyberlindnera jadinii = assay: Antifungal activity against Candida utilis after 24 hrs by NCCLS two fold broth microdilution method; type: functional; conditions: Williopsis jadinii; procedure, shortened: as §4
Calf thymus DNA [20] = assay: Binding affinity to calf thymus DNA assessed as hyperchromic effect up to 1.6 10^-5 mol/L by UV-vis absorption spectra analysis; type: nucleic-acid assay; conditions: Bos taurus; procedure, shortened: as §1
Staphylococcus aureus [21] = assay: Potency index, ratio of Chloromycin MIC to compound MIC for Staphylococcus aureus ATCC 25923; type: functional
Albumin [22] = molecular target: T1, Albumin; assay: Binding affinity to human serum albumin assessed as Gibbs free energy change at 293 K by van't Hoff plot analysis; type: ADME; conditions: isolated protein
Bacillus = assay: Antibacterial activity against Bacillus proteus ATCC 13315 after 24 hrs by NCCLS two fold broth microdilution method; type: functional; conditions: ATCC 13315, 24 h; procedure, shortened: as §3
Albumin [23] = molecular target: T1, Albumin; assay: Binding affinity to human serum albumin by fluorescence spectroscopic analysis; type: ADME; conditions: isolated protein
Bacillus subtilis [24] = assay: Antibacterial activity against Bacillus subtilis ATCC 21216 after 24 hrs by NCCLS two fold broth microdilution method; type: functional; conditions: ATCC 21216, 24 h; procedure, shortened: as §3
Staphylococcus aureus [25] = assay: Antibacterial activity against methicillin-resistant Staphylococcus aureus N315 after 24 hrs by NCCLS two fold broth microdilution method; type: functional; conditions: N315, 24 h
Procedure, shortened: (§5)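 Two-fold serial broth microdilution per NCCLS. Chloromycin and norfloxacin as reference drugs; DMSO with inoculum, no drug, as solvent control. Incubation 37 °C for 24 h. Growth read visually and spectrophotometrically. MIC is the lowest concentration completely inhibiting growth; triplicate.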

Albumin [26] = molecular target: T1, Albumin; assay: Binding affinity to human serum albumin at 313 K by modified Stern-Volmer method; type: ADME; conditions: isolated protein
Calf thymus DNA [27] = assay: Binding affinity to calf thymus DNA by UV-vis absorption spectra analysis; type: nucleic-acid assay; conditions: Bos taurus; procedure, shortened: as §1
Calf thymus DNA [28] = assay: Binding affinity to calf thymus DNA assessed as increase in maximum absorption by UV-vis absorption spectra analysis; type: nucleic-acid assay; conditions: Bos taurus; procedure, shortened: as §1
Albumin [29] = molecular target: T1, Albumin; assay: Binding affinity to human serum albumin at 313 K by scatchard plot analysis; type: ADME; conditions: isolated protein
Albumin [30] = molecular target: T1, Albumin; assay: Binding affinity to human serum albumin assessed as quenching constant at 273 K by fluorescence spectroscopic analysis; type: ADME; conditions: isolated protein; procedure, shortened: as §2
Salmonella typhi [31] = assay: Antibacterial activity against Bacillus typhi after 24 hrs by NCCLS two fold broth microdilution method; type: functional, Salmonella enterica subsp. enterica serovar Typhi; conditions: Salmonella enterica
Procedure, shortened: as §5, with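 “NCCLS. DMSO stocks diluted in Mueller–Hinton broth to 512, 256, 128, 64, 32, 16, 8, 4, 2, 1, 0.5 µg/mL.” for “NCCLS.”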

Micrococcus luteus = assay: Antibacterial activity against Micrococcus luteus ATCC 4698 after 24 hrs by NCCLS two fold broth microdilution method; type: functional; conditions: NCTC 2665, 24 h; procedure, shortened: as §3
Calf thymus DNA [32] = assay: Inhibition of neutral red binding to calf thymus DNA up to 0.48 10^-5 mol/L by UV-vis absorption spectra analysis; type: nucleic-acid assay; conditions: Bos taurus
Albumin [33] = molecular target: T1, Albumin; assay: Binding affinity to human serum albumin at 273 K by scatchard plot analysis; type: ADME; conditions: isolated protein
Bacillus subtilis [34] = assay: Potency index, ratio of Chloromycin MIC to compound MIC for Bacillus subtilis ATCC 21216; type: functional
Aspergillus flavus [35] = assay: Potency index, ratio of Fluconazole MIC to compound MIC for Aspergillus flavus; type: functional
Salmonella typhi [36] = assay: Potency index, ratio of Chloromycin MIC to compound MIC for Bacillus typhi; type: functional, Salmonella enterica subsp. enterica serovar Typhi

T1 sequence (P02768 whole entry): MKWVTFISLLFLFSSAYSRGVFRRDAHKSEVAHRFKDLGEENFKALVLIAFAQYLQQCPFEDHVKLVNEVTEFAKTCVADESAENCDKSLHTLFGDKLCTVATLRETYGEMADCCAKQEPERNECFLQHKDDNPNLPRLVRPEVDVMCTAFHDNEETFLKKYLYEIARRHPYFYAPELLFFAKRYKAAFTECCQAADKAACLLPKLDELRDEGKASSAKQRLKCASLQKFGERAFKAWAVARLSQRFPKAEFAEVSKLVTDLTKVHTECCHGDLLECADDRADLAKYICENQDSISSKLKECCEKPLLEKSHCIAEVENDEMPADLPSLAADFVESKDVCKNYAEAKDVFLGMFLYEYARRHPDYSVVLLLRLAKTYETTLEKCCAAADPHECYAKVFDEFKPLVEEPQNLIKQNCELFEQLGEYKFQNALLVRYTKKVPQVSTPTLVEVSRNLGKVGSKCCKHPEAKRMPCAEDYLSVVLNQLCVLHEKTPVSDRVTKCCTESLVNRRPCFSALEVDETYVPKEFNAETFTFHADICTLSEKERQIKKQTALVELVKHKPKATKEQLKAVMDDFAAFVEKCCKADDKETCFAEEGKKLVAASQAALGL

CC(=O)Nc1ccc(S(=O)(=O)Cc2nc3ccccc3n2Cc2ccc(F)cc2)cc1
MIC (Pichia norvegensis): 64 µg/mL (≈ 146 µM)
deltaS (Albumin [1]): 82.61 J/mol/K
Activity (Calf thymus DNA [2]): inactive
KSV (Albumin [3]): 3.26 ×10⁴ L/mol
MIC (Staphylococcus aureus [4]): 4 µg/mL (≈ 9.14 µM)
Activity (Albumin [5]): Active
MIC (Pseudomonas aeruginosa [6]): 256 µg/mL (≈ 585 µM)
MIC (Saccharomyces cerevisiae): 64 µg/mL (≈ 146 µM)
deltaG (Albumin [7]): -6.3991 kcal/mol
Ka (Albumin [8]): 54300 M⁻¹
MIC (Aspergillus flavus [9]): 64 µg/mL (≈ 146 µM)
MIC (Escherichia coli): 32 µg/mL (≈ 73.1 µM)
Kb (Albumin [10]): 58400 M⁻¹
Ratio (Staphylococcus aureus [11]): 2
deltaH (Albumin [12]): -0.4199 kcal/mol
Kq (Albumin [13]): 2.86 ×10¹² L/mol/s
KSV (Albumin [14]): 2.2 ×10⁴ L/mol
MIC (Candida albicans): 64 µg/mL (≈ 146 µM)
KSV (Albumin [15]): 1.83 ×10⁴ L/mol
Kq (Albumin [16]): 3.44 ×10¹² L/mol/s
Ratio (Pseudomonas aeruginosa [17]): 4
deltaG (Albumin [18]): -5.81 kcal/mol
Ka (Albumin [19]): 36900 M⁻¹
MIC (Cyberlindnera jadinii): 16 µg/mL (≈ 36.6 µM)
Activity (Calf thymus DNA [20]): Active
Ratio (Staphylococcus aureus [21]): 2
deltaG (Albumin [22]): -6.1047 kcal/mol
MIC (Bacillus): 32 µg/mL (≈ 73.1 µM)
Activity (Albumin [23]): Dose-dependent effect
MIC (Bacillus subtilis [24]): 16 µg/mL (≈ 36.6 µM)
MIC (Staphylococcus aureus [25]): 16 µg/mL (≈ 36.6 µM)
Ka (Albumin [26]): 35800 M⁻¹
K (Calf thymus DNA [27]): 1.26 ×10⁴ L/mol
Activity (Calf thymus DNA [28]): Dose-dependent effect
Kb (Albumin [29]): 41600 M⁻¹
Kq (Albumin [30]): 5.09 ×10¹² L/mol/s
MIC (Salmonella typhi [31]): 16 µg/mL (≈ 36.6 µM)
MIC (Micrococcus luteus): 64 µg/mL (≈ 146 µM)
inhibition (Calf thymus DNA [32]): Active
Kb (Albumin [33]): 78600 M⁻¹
Ratio (Bacillus subtilis [34]): 2

CC(=O)Nc1ccc(S(=O)(=O)Cc2nc3ccccc3n2Cc2ccc(Cl)cc2Cl)cc1
MIC (Pichia norvegensis): 512 µg/mL (≈ 1050 µM)
deltaS (Albumin [1]): 74.429 J/mol/K
Activity (Calf thymus DNA [2]): inactive
KSV (Albumin [3]): 5.25 ×10⁴ L/mol
MIC (Staphylococcus aureus [4]): 64 µg/mL (≈ 131 µM)
Activity (Albumin [5]): Active
MIC (Pseudomonas aeruginosa [6]): 16 µg/mL (≈ 32.8 µM)
MIC (Saccharomyces cerevisiae): 128 µg/mL (≈ 262 µM)
deltaG (Albumin [7]): -5.7639 kcal/mol
Ka (Albumin [8]): 11100 M⁻¹
MIC (Aspergillus flavus [9]): 32 µg/mL (≈ 65.5 µM)
MIC (Escherichia coli): 8 µg/mL (≈ 16.4 µM)
Kb (Albumin [10]): 59300 M⁻¹
deltaH (Albumin [12]): -0.196 kcal/mol
Kq (Albumin [13]): 4.72 ×10¹² L/mol/s
KSV (Albumin [14]): 4.08 ×10⁴ L/mol
MIC (Candida albicans): 512 µg/mL (≈ 1050 µM)
KSV (Albumin [15]): 3.02 ×10⁴ L/mol
Kq (Albumin [16]): 6.38 ×10¹² L/mol/s
deltaG (Albumin [18]): -5.0523 kcal/mol
Ka (Albumin [19]): 10800 M⁻¹
Ratio (Aspergillus flavus [35]): 16
MIC (Cyberlindnera jadinii): 128 µg/mL (≈ 262 µM)
Activity (Calf thymus DNA [20]): Active
deltaG (Albumin [22]): -5.2682 kcal/mol
MIC (Bacillus): 32 µg/mL (≈ 65.5 µM)
Activity (Albumin [23]): Dose-dependent effect
MIC (Bacillus subtilis [24]): 16 µg/mL (≈ 32.8 µM)
MIC (Staphylococcus aureus [25]): 128 µg/mL (≈ 262 µM)
Ka (Albumin [26]): 10600 M⁻¹
K (Calf thymus DNA [27]): 1.52 ×10⁴ L/mol
Activity (Calf thymus DNA [28]): Dose-dependent effect
Kb (Albumin [29]): 42100 M⁻¹
Kq (Albumin [30]): 8.2 ×10¹² L/mol/s
MIC (Salmonella typhi [31]): 4 µg/mL (≈ 8.19 µM)
Ratio (Salmonella typhi [36]): 8
MIC (Micrococcus luteus): 128 µg/mL (≈ 262 µM)
inhibition (Calf thymus DNA [32]): Active
Kb (Albumin [33]): 65600 M⁻¹

— ChEMBL document CHEMBL4138085, “Design, synthesis and antimicrobial evaluation of novel benzimidazole-incorporated sulfonamide analogues” (Eur J Med Chem, 2017)
